Calls of active or inactive are those of the source. The rule behind the calls is not given here. Numbered stars: 1 amine (or outer) side, 2 acyl side, 3 side chain; on linkers, the order of the positions; unused ones are H or OH. Bridge positions count the residues as written; N and C are the ends. Square brackets hold non-standard residues; d marks the D form. Peptide text beside a SMILES is read from it. * marks the point of attachment. Phe(4-Cl) = N[C@@H](Cc1ccc(Cl)cc1)C(=O)O; Phe(4-F) = N[C@@H](Cc1ccc(F)cc1)C(=O)O; 2Thi = N[C@@H](Cc1cccs1)C(=O)O; Agmatine = N=C(N)NCCCCN*; Thz = O=C(O)[C@@H]1CSCN1; X1 = O=C(CCC[*:2])[*:1]
What was measured:
Vasopressin V1a receptor = Vasopressin V1a receptor (Homo sapiens, UniProt P37288); assay: Agonist activity at recombinant human V1a receptor expressed in HEK293 cells up to 1000 nM measured after 5 hrs by luciferase reporter gene assay; assay type: cell-based; conditions: hek293, 5 h
[1] = Protein binding in rat plasma at 200 to 1000 ng/ml measured after 15 mins by UC-LC/MS/MS analysis; assay type: ADME, cell-free; conditions: read-out: PPB (converted)
Summary of the method: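 Peptide spiked into rat plasma to final 200-1000 ng/mL, incubated 15 min at 37 °C, ultracentrifuged at 773,000 xg for 30 min at 37 °C; middle-layer sample quantified by LC/MS/MS; binding (%) = (Ci − Cm)/Ci × 100; quadruplicate.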

[2] = target: T1, Oxytocin receptor (Homo sapiens) (UniProt P30559); assay: Agonist activity at human OTR stably expressed in CHOK1 cells up to 10000 nM by NFAT-luciferase reporter gene assay; assay type: cell-based
T1 sequence (whole entry): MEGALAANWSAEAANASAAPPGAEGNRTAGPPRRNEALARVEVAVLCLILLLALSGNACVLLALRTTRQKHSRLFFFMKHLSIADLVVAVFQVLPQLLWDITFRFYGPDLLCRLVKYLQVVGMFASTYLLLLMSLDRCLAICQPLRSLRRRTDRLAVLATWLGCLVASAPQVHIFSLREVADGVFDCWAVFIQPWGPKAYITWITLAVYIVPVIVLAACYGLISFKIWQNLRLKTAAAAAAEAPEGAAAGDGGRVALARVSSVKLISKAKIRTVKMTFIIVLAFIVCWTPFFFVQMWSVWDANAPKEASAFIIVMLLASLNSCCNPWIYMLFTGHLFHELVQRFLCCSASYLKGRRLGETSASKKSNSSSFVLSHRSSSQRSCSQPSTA

[3] = Non-renal clearance in nephrectomized Sprague-Dawley rat at 0.1 mg/kg, iv administered as cassette dose by LC-MS/MS analysis; assay type: ADME, organism-based; conditions: in vivo
[4] = Clearance in Sprague-Dawley rat at 0.1 mg/kg, iv administered as cassette dose by LC-MS/MS analysis; assay type: ADME, organism-based; conditions: in vivo

Vasopressin V1a receptor, sequence (P37288 whole entry): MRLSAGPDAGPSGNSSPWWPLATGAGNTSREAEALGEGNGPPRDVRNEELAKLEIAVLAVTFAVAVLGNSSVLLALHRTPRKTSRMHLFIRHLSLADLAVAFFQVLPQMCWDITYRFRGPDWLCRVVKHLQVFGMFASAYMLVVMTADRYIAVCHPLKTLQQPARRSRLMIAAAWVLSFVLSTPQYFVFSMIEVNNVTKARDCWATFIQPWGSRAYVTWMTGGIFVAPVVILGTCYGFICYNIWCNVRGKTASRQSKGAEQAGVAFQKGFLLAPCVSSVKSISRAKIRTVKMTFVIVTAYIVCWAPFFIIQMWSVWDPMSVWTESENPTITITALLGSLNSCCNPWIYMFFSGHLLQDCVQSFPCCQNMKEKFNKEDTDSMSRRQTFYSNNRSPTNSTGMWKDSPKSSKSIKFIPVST

Row | SMILES | Activity (Vasopressin V1a receptor) | fraction unbound at […] [1] | Activity [2] | CL [3] [%] | clearance [4] [mL/min/kg]
1 | CCNC(=O)[C@@H](CCCNC(=N)N)NC(=O)[C@@H]1CCCN1C(=O)[C@@H]1CSCCCC(=O)N[C@@H](Cc2ccc(Cl)cc2)C(=O)N[C@@H](Cc2cccs2)C(=O)N[C@@H](C(C)C)C(=O)N[C@@H](CC(N)=O)C(=O)N1 | Not Active | 0.16 | inactive | 49 | 10
2 | CC(C)CNC(=O)[C@@H](CCCNC(=N)N)NC(=O)[C@@H]1CCCN1C(=O)[C@@H]1CCSCCC(=O)N[C@@H](Cc2ccc(Cl)cc2)C(=O)N[C@@H](Cc2ccccc2)C(=O)N[C@@H](C(C)C)C(=O)N[C@@H](CC(N)=O)C(=O)N1 | Not Active | 0.05 | inactive | 88 | 5.4
3 | CCCNC(=O)[C@@H](CCCNC(=N)N)NC(=O)[C@@H]1CCCN1C(=O)[C@@H]1CSCCCC(=O)N[C@@H](Cc2ccc(Cl)cc2)C(=O)N[C@@H](Cc2cccs2)C(=O)N[C@@H](C(C)C)C(=O)N[C@@H](CC(N)=O)C(=O)N1 | Not Active | 0.16 | inactive | 59 | 26
4 | CC(C)CNC(=O)[C@H](CCCNC(=N)N)NC(=O)[C@@H]1CCCN1C(=O)[C@@H]1CSCCCC(=O)N[C@@H](Cc2ccc(Cl)cc2)C(=O)N[C@@H](Cc2cccs2)C(=O)N[C@@H](C(C)C)C(=O)N[C@@H](CC(N)=O)C(=O)N1 | Not Active | 0.16 | inactive | – | 51
5 | CCNC(=O)[C@@H](CCCNC(=N)N)NC(=O)[C@@H]1CCCN1C(=O)[C@@H]1CSSCCC(=O)N[C@@H](Cc2ccc(Cl)cc2)C(=O)N[C@@H](Cc2ccccc2)C(=O)N[C@@H](C(C)C)C(=O)N[C@@H](CC(N)=O)C(=O)N1 | Not Active | 0.05 | – | 47 | 7.1
6 | CC(C)[C@@H]1NC(=O)[C@H](Cc2cccs2)NC(=O)[C@H](Cc2ccc(Cl)cc2)NC(=O)CCCSC[C@@H](C(=O)N2CCC[C@H]2C(=O)N[C@H](CCCNC(=N)N)C(=O)NCC2CC2)NC(=O)[C@H](CC(N)=O)NC1=O | Not Active | 0.16 | inactive | – | 21
7 | CC(C)[C@@H]1NC(=O)[C@H](Cc2ccc(F)cc2)NC(=O)[C@H](Cc2ccc(O)cc2)NC(=O)CCCSC[C@@H](C(=O)N2CCC[C@H]2C(=O)NCCCCNC(=N)N)NC(=O)[C@H](CC(N)=O)NC1=O (Y[Phe(4-F)]VNCP-Agmatine; linker N-5 via X1) | Not Active | 0.69 | inactive | 45 | 8.7
8 | CC(C)CNC(=O)[C@@H](CCCNC(=N)N)NC(=O)[C@@H]1CCCN1C(=O)[C@@H]1CSCCCC(=O)N[C@@H](Cc2ccc(Cl)cc2)C(=O)N[C@@H](Cc2cccs2)C(=O)N[C@@H](C(C)C)C(=O)N[C@@H](CC(N)=O)C(=O)N1 | Not Active | 0.14 | inactive | 63 | 24
9 | CC(C)CNC(=O)[C@@H](CCCNC(=N)N)NC(=O)[C@@H]1CCCN1C(=O)[C@@H]1CCSCCC(=O)N[C@@H](Cc2ccc(Cl)cc2)C(=O)N[C@@H](Cc2cccs2)C(=O)N[C@@H](C(C)C)C(=O)N[C@@H](CC(N)=O)C(=O)N1 | Not Active | – | inactive | – | –
10 | CC(C)[C@@H]1NC(=O)[C@H](Cc2ccc(F)cc2)NC(=O)[C@H](Cc2ccc(Cl)cc2)NC(=O)CCCSC[C@@H](C(=O)N2CCC[C@H]2C(=O)NCCCCNC(=N)N)NC(=O)[C@H](CC(N)=O)NC1=O ([Phe(4-Cl)][Phe(4-F)]VNCP-Agmatine; linker N-5 via X1) | Not Active | 0.06 | inactive | – | 7.5
11 | CC(C)[C@@H]1NC(=O)[C@H](Cc2ccc(F)cc2)NC(=O)[C@H](Cc2ccc(Cl)cc2)NC(=O)CCCSC[C@@H](C(=O)N2CSC[C@H]2C(=O)NCCCCNC(=N)N)NC(=O)[C@H](CC(N)=O)NC1=O ([Phe(4-Cl)][Phe(4-F)]VNC[Thz]-Agmatine; linker N-5 via X1) | Not Active | 0.04 | inactive | 85 | 9.9
12 | CC(C)[C@@H]1NC(=O)[C@H](Cc2cccs2)NC(=O)[C@H](Cc2ccc(Cl)cc2)NC(=O)CCCSC[C@@H](C(=O)N2CCC[C@H]2C(=O)N[C@H](CCCNC(=N)N)C(=O)NC2CC2)NC(=O)[C@H](CC(N)=O)NC1=O | Not Active | 0.09 | inactive | 67 | 10
13 | CC(C)CNC(=O)[C@@H](CCCNC(=N)N)NC(=O)[C@@H]1C[C@@H](O)CN1C(=O)[C@@H]1CSCCCC(=O)N[C@@H](Cc2ccc(Cl)cc2)C(=O)N[C@@H](Cc2cccs2)C(=O)N[C@@H](C(C)C)C(=O)N[C@@H](CC(N)=O)C(=O)N1 | Not Active | 0.13 | inactive | – | 7.8
14 | CCNC(=O)[C@@H](CCCNC(=N)N)NC(=O)[C@@H]1C[C@@H](O)CN1C(=O)[C@@H]1CCSCCC(=O)N[C@@H](Cc2ccc(Cl)cc2)C(=O)N[C@@H](Cc2cccs2)C(=O)N[C@@H](C(C)C)C(=O)N[C@@H](CC(N)=O)C(=O)N1 | Not Active | 0.1 | inactive | 58 | 4
15 | CCNC(=O)[C@@H](CCCNC(=N)N)NC(=O)[C@@H]1CSCN1C(=O)[C@@H]1CSCCCC(=O)N[C@@H](Cc2ccc(Cl)cc2)C(=O)N[C@@H](Cc2cccs2)C(=O)N[C@@H](C(C)C)C(=O)N[C@@H](CC(N)=O)C(=O)N1 | Not Active | 0.07 | inactive | 80 | 28
16 | CCCCNC(=O)[C@@H](CCCNC(=N)N)NC(=O)[C@@H]1CCCN1C(=O)[C@@H]1CSCCCC(=O)N[C@@H](Cc2ccc(Cl)cc2)C(=O)N[C@@H](Cc2cccs2)C(=O)N[C@@H](C(C)C)C(=O)N[C@@H](CC(N)=O)C(=O)N1 | Not Active | 0.11 | inactive | 57 | 31
17 | CC(C)[C@@H]1NC(=O)[C@H](Cc2cccs2)NC(=O)[C@H](Cc2ccc(Cl)cc2)NC(=O)CCCSC[C@@H](C(=O)N2CCC[C@H]2C(=O)N[C@H](CCCNC(=N)N)C(=O)NCc2ccccc2)NC(=O)[C@H](CC(N)=O)NC1=O | Not Active | 0.1 | inactive | 84 | 23
18 | CC(C)[C@@H]1NC(=O)[C@H](Cc2cccs2)NC(=O)[C@H](Cc2ccc(Cl)cc2)NC(=O)CCCSC[C@@H](C(=O)N2CSC[C@H]2C(=O)NCCCCNC(=N)N)NC(=O)[C@H](CC(N)=O)NC1=O ([Phe(4-Cl)][2Thi]VNC[Thz]-Agmatine; linker N-5 via X1) | Not Active | 0.16 | inactive | 90 | 16

— ChEMBL document CHEMBL4396873, “Discovery of Potent, Selective, and Short-Acting Peptidic V2 Receptor Agonists” (J Med Chem, 2019)
